Laboratory results from ChEMBL document CHEMBL1144415, “Identification of novel low molecular weight CXCR4 antagonists by structural tuning of cyclic tetrapeptide scaffolds” (J Med Chem, 2005).

Experiments:
[1] = target: T1, C-X-C chemokine receptor type 4 (Homo sapiens, UniProt P61073); experiment: Inhibition of [125I]SDF-1 binding to C-X-C chemokine receptor type 4 (CXCR4) expressed in CHO cells; type: cell-based
In short: (§1)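 Stable CXCR4-expressing CHO transfectants harvested with trypsin-EDTA, recovered 4 to 5 h in complete growth medium, washed in cold binding buffer (PBS with 2 mg/mL BSA). Cells at 1 × 10⁷ cells/mL incubated with 0.1 nM [¹²⁵I]-SDF-1 for 2 h on ice with agitation. Bound and free separated by centrifugation through oil cushion, gamma counting. IC50 from at least three independent experiments, mean with SD.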

[2] = target: T1, C-X-C chemokine receptor type 4; experiment: Inhibition of [125I]SDF-1 binding to C-X-C chemokine receptor type 4 (CXCR4) expressed in CHO cells; range = 1-10 uM; type: cell-based; in short: as §1

T1 sequence (P61073 whole entry): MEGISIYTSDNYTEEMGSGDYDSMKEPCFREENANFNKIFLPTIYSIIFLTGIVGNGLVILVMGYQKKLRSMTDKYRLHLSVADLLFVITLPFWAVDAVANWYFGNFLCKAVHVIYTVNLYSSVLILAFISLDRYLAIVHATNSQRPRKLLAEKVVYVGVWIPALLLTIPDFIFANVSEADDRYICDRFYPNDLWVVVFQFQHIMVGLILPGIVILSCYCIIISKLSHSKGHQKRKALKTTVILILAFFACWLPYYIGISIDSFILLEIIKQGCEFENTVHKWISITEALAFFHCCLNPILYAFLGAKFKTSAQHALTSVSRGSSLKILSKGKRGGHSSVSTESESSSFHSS

| Structure (SMILES) | IC50 [1] | other results |
| --- | --- | --- |
| N=C(N)NCCC[C@@H]1NC(=O)[C@@H](NC(=O)CCNC(=N)N)CSSC[C@H](C(=O)NCCc2ccc(O)cc2)NC(=O)[C@H](Cc2ccc3ccccc3c2)NC1=O | 530 nM | – |
| N=C(N)NCCC(=O)N[C@H]1C/C=C\C[C@H](C(=O)NCCc2ccc(O)cc2)NC(=O)[C@H](Cc2ccc3ccccc3c2)NC(=O)[C@H](CCCN=C(N)N)NC1=O | – | IC50 [2]: 10000 nM |
| N=C(N)NCCC[C@@H]1NC(=O)[C@H](Cc2ccc(O)cc2)NC(=O)/C=C\[C@@H](Cc2ccc3ccccc3c2)NC(=O)[C@@H](CCCNC(=N)N)NC1=O | – | IC50 ([1]; cho): > 1000 nM |
| N=C(N)NCCC[C@@H]1NC(=O)[C@@H](CCC(=O)O)NC(=O)[C@@H](Cc2ccc(O)cc2)NC(=O)CNC(=O)[C@H](Cc2ccc3ccccc3c2)NC1=O | 610 nM | – |
| N=C(N)NCCC[C@H]1NC(=O)[C@@H](CCCN=C(N)N)NC(=O)[C@H](Cc2ccc(O)cc2)NC(=O)/C=C\[C@@H](Cc2ccc3ccccc3c2)NC1=O | – | IC50 ([1]; cho): > 1000 nM |
| N=C(N)NCCC[C@@H]1NC(=O)[C@H]2CCCN2C(=O)[C@@H](Cc2ccc(O)cc2)NC(=O)CNC(=O)[C@H](Cc2ccc3ccccc3c2)NC1=O | 420 nM | – |

The next lines start with results.

| IC50 [1] | Structure (SMILES) | other results |
| --- | --- | --- |
| 1600 nM | N=C(N)NCCC[C@@H]1NC(=O)[C@@H]2CCCN2C(=O)[C@@H](Cc2ccc(O)cc2)NC(=O)CNC(=O)[C@H](Cc2ccc3ccccc3c2)NC1=O | – |
| > 10000 nM | CN1C(=O)[C@@H](NC(=O)CCN=C(N)N)CSSC[C@H](C(=O)NCCc2ccc(O)cc2)NC(=O)[C@H](Cc2ccc3ccccc3c2)NC(=O)[C@@H]1CCCN=C(N)N | – |
| 170 nM | N=C(N)NCCC[C@@H]1NC(=O)[C@@H](CCC(N)=O)NC(=O)[C@@H](Cc2ccc(O)cc2)NC(=O)CNC(=O)[C@H](Cc2ccc3ccccc3c2)NC1=O | – |
| 1000 nM | N=C(N)NCCCN[C@H]1CSSC[C@H](C(=O)NCCc2ccc(O)cc2)NC(=O)[C@H](Cc2ccc3ccccc3c2)NC(=O)[C@H](CCCNC(=N)N)NC1=O | – |
